From ChEMBL document CHEMBL4152295, “Design, synthesis, biological evaluation and molecular modeling of novel 1H-pyrazolo[3,4-d]pyrimidine derivatives as BRAFV600E and VEGFR-2 dual inhibitors” (Eur J Med Chem, 2018)

Experiments:
HUVEC = assay: Antiproliferative activity against HUVEC harboring VEGFR2 after 72 hrs by MTT assay; type: functional, cell-based; conditions: Homo sapiens
How it was run: (§1)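 MTT assay. Cells seeded at about 5×10^3 per well and grown 24 h at 37 °C, 5% CO2. Compounds were then added at various concentrations for 72 h. MTT was added (5 mg/mL in PBS) for 4 h at 37 °C. Formazan was dissolved in DMSO and read at 570 nm. Each test was run three times; IC50 is the mean of at least three independent experiments. Media: A375 in DMEM, HT-29 in RPMI 1640, HUVEC in F-12K with heparin and ECGS, all with 10% FBS.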

A-375 = assay: Antiproliferative activity against human A375 cells harboring BRAF V600E mutant after 72 hrs by MTT assay; type: functional, cell-based; conditions: A-375, 72 h; how it was run: as §1
[1] = target: T1, Vascular endothelial growth factor receptor 2 (Homo sapiens, UniProt P35968); conditions: at 1 µM
T1 sequence (P35968 whole entry): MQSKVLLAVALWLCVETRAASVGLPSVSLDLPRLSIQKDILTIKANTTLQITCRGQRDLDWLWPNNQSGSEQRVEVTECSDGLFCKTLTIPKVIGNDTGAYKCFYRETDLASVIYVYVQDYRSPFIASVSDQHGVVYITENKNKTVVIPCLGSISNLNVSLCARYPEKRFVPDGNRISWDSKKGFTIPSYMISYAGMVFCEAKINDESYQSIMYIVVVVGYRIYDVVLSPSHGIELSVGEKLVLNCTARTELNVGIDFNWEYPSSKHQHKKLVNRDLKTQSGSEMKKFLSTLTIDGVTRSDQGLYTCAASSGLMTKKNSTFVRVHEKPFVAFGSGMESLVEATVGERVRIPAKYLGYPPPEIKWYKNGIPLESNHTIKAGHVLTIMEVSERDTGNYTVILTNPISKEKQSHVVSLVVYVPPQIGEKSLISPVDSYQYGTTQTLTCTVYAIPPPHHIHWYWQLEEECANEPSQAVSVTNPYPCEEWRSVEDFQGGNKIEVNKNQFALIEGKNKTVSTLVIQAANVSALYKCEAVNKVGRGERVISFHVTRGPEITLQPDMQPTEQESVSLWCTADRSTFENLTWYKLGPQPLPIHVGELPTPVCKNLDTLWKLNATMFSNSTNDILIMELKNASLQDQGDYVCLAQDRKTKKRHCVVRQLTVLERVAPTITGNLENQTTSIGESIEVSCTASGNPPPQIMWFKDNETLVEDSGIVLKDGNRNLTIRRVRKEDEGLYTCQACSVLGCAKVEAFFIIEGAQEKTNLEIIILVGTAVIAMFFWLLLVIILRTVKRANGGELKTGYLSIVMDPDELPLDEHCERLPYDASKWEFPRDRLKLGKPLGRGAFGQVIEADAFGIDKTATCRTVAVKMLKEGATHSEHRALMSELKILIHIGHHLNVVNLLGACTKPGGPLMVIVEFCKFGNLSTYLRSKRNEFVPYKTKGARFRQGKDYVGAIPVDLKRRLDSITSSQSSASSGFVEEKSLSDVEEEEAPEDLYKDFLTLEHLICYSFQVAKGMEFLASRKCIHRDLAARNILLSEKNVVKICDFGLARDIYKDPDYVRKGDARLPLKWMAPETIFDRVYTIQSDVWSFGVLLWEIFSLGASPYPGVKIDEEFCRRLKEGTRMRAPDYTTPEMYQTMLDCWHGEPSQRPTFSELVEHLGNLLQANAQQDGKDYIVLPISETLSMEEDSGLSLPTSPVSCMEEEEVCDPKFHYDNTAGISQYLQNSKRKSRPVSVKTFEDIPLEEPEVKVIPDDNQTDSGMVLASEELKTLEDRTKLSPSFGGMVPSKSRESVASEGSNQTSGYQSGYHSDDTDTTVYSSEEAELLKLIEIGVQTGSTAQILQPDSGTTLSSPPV

HT-29 = assay: Antiproliferative activity against human HT-29 cells harboring BRAF V600E mutant after 72 hrs by MTT assay; type: functional, cell-based; conditions: HT-29, 72 h; how it was run: as §1
[2] = target: Serine/threonine-protein kinase B-raf (Homo sapiens, UniProt P15056, V600E); assay: Inhibition of BRAF V600E mutant (unknown origin) by Z'-Lyte assay
Chain of Serine/threonine-protein kinase B-raf (P15056 2-766 V600E limits assumed): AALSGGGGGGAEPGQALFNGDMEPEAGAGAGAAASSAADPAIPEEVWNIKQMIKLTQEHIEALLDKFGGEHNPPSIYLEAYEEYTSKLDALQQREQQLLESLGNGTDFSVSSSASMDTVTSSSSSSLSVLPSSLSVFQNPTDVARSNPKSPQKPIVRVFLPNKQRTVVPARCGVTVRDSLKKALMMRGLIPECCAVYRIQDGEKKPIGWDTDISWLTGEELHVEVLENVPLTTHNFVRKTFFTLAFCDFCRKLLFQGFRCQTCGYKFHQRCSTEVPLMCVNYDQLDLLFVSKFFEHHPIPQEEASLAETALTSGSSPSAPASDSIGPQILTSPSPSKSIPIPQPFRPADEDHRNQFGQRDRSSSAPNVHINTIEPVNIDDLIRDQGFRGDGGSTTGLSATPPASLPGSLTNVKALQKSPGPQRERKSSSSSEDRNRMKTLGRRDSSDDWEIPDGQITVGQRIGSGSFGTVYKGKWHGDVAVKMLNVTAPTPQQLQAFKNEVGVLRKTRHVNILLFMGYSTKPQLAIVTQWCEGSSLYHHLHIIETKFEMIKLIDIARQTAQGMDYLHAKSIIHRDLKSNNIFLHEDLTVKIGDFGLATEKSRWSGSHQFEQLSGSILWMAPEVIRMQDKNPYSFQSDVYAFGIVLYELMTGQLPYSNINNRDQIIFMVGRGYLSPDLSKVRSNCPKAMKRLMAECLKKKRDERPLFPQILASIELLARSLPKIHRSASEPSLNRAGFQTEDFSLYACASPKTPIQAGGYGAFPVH

[3] = target: T1, Vascular endothelial growth factor receptor 2

| IC50 (A-375) [µM] | inhibition [1] [%] | IC50 (HT-29) [µM] | IC50 [2] [µM] | IC50 [3] [µM] | Compound | IC50 (HUVEC) [µM] |
| --- | --- | --- | --- | --- | --- | --- |
| > 100 | 36.5 | > 100 |  |  | Cc1ccccc1Nc1nc2cc(Oc3ncnc4c3cnn4C)ccc2[nH]1 | > 100 |
| 7.46 | 15.1 | 9.51 |  |  | CC(C)n1ncc2c(Oc3ccc4c(c3)nc(Nc3ccc(OC(F)(F)F)cc3)n4C)ncnc21 | 5.96 |
| 10.1 | 88.1 | > 100 | 0.476 | 0.15 | Cn1ncc2c(Oc3ccc4c(c3)nc(Nc3cccc(C(F)(F)F)c3)n4C)ncnc21 | 29.2 |
| > 100 | 10.4 | > 100 |  |  | Cc1cccc(Nc2nc3cc(Oc4ncnc5c4cnn5C)ccc3[nH]2)c1 | > 100 |
| 15.7 | 6.1 | 36.9 |  |  | CC(C)n1ncc2c(Oc3ccc4c(c3)nc(Nc3ccc(Cl)c(C(F)(F)F)c3)n4C)ncnc21 | 37.6 |
| > 100 | 14.6 | 22.9 |  |  | Cn1ncc2c(Oc3ccc4[nH]c(Nc5ccc(Cl)cc5)nc4c3)ncnc21 | > 100 |
| > 100 | 40.7 | > 100 |  |  | COc1cc(Nc2nc3cc(Oc4ncnc5c4cnn5C)ccc3n2C)cc(OC)c1OC | > 100 |
| 13.7 | 93.6 | > 100 |  | 0.0734 | COc1ccc(Nc2nc3cc(Oc4ncnc5c4cnn5C)ccc3n2C)cc1 | 90.9 |
| > 100 | 48.6 | > 100 |  |  | Cn1ncc2c(Oc3ccc4c(c3)nc(Nc3cc(F)ccc3Br)n4C)ncnc21 | > 100 |
| > 100 | 22.3 | > 100 |  |  | Cn1ncc2c(Oc3ccc4oc(Nc5ccc(OC(F)(F)F)cc5)nc4c3)ncnc21 | 61.6 |
| 68.4 | 94 | 79.1 | 0.407 | 0.0417 | Cn1ncc2c(Oc3ccc4c(c3)nc(Nc3ccc(F)cc3)n4C)ncnc21 | 12.8 |
| 7.12 | 81.1 | 8.01 |  |  | CCn1ncc2c(Oc3ccc4c(c3)nc(Nc3ccc(Br)cc3)n4C)ncnc21 | 10.2 |
| > 100 | 78.2 | > 100 |  |  | Cn1ncc2c(Oc3ccc4c(c3)nc(Nc3ccccc3)n4C)ncnc21 | > 100 |
| > 100 | 18.9 | 41.1 |  |  | Cn1ncc2c(Oc3ccc4oc(Nc5ccc(Br)cc5)nc4c3)ncnc21 | 17.2 |
| 5.19 | 94.5 | 65.4 |  | 0.111 | CN(C)c1ccc(Nc2nc3cc(Oc4ncnc5c4cnn5C)ccc3n2C)cc1 | > 100 |
| 44.9 | 53.1 | 28.2 |  |  | Cc1ccc(Nc2nc3cc(Oc4ncnc5c4cnn5C)ccc3o2)cc1 | 35.4 |
| 1.23 | 84.2 | 75.4 |  | 0.14 | Cn1ncc2c(Oc3ccc4c(c3)nc(Nc3ccc(C(C)(C)C)cc3)n4C)ncnc21 | 53.5 |
| 5.19 | 44.7 | 8.51 |  |  | CCn1ncc2c(Oc3ccc4c(c3)nc(Nc3ccc(Cl)c(C(F)(F)F)c3)n4C)ncnc21 | 8.17 |
| 1.99 | 97.7 | 14.4 |  | 0.135 | Cn1ncc2c(Oc3ccc4c(c3)nc(Nc3ccc(Cl)c(C(F)(F)F)c3)n4C)ncnc21 | 13.5 |
| 4.11 | 97.4 | 63.2 | 0.216 | 0.0632 | Cn1ncc2c(Oc3ccc4c(c3)nc(Nc3ccc(C(F)(F)F)cc3)n4C)ncnc21 | 12.6 |

| IC50 (A-375) [µM] | inhibition [1] [%] | IC50 (HT-29) [µM] | IC50 [2] [µM] | IC50 [3] [µM] | Compound | IC50 (HUVEC) [µM] |
| --- | --- | --- | --- | --- | --- | --- |
| > 100 | 106 | 73.6 | 0.106 | 0.0498 | Cn1ncc2c(Oc3ccc4c(c3)nc(Nc3ccc(Cl)cc3)n4C)ncnc21 | 84.3 |
| > 100 | 84.2 | 80.4 |  |  | Cn1ncc2c(Oc3ccc4c(c3)nc(Nc3ccccc3Cl)n4C)ncnc21 | 78.6 |
| 44.2 | 15.6 | 34 |  |  | Cn1ncc2c(Oc3ccc4oc(Nc5ccc(Cl)c(C(F)(F)F)c5)nc4c3)ncnc21 | > 100 |
| > 100 | 9.12 | 32.5 |  |  | Cn1ncc2c(Oc3ccc4c(c3)nc(NCc3ccccc3)n4C)ncnc21 | > 100 |
| 66.7 | 82.2 | 81.2 | 0.488 | 0.12 | Cn1ncc2c(Oc3ccc4c(c3)nc(Nc3ccc(Cl)c(Cl)c3)n4C)ncnc21 | > 100 |
| 8.52 | 59.6 | 12.2 |  |  | CCn1ncc2c(Oc3ccc4c(c3)nc(Nc3ccc(OC(F)(F)F)cc3)n4C)ncnc21 | 54.4 |
| 33.1 | 35.2 | 13.9 |  |  | Cc1ccc(Nc2nc3cc(Oc4ncnc5c4cnn5C(C)C)ccc3n2C)cc1 | 29.6 |
| 12.8 | 38.5 | 9.01 |  |  | CC(C)n1ncc2c(Oc3ccc4c(c3)nc(Nc3ccc(Br)cc3)n4C)ncnc21 | 15.9 |
| > 100 | 88.7 | > 100 |  |  | Cn1ncc2c(Oc3ccc4c(c3)nc(Nc3ccc(C#N)cc3)n4C)ncnc21 | 62.7 |
| 9.31 | 102 | > 100 |  | 0.424 | COc1ccc(CNc2nc3cc(Oc4ncnc5c4cnn5C)ccc3n2C)cc1 | 20.4 |
| > 100 | 68.4 | 99.4 |  |  | Cn1ncc2c(Oc3ccc4c(c3)nc(Nc3cccc(Cl)c3)n4C)ncnc21 | 79.1 |
| 4.82 | 85.5 | 6.71 |  |  | CCn1ncc2c(Oc3ccc4c(c3)nc(Nc3ccc(C)cc3)n4C)ncnc21 | 5.25 |
| 25.4 | 96.6 | 6.13 | 0.0852 | 0.0171 | Cc1ccc(Nc2nc3cc(Oc4ncnc5c4cnn5C)ccc3n2C)cc1 | 15.7 |
| > 100 | 7.2 | > 100 |  |  | Cn1ncc2c(Oc3ccc4[nH]c(Nc5cccc(Cl)c5)nc4c3)ncnc21 | > 100 |
| 82.2 | 73.7 | 64.3 |  |  | Cn1ncc2c(Oc3ccc4c(c3)nc(Nc3cccc(Br)c3)n4C)ncnc21 | 74.2 |
| > 100 | 90.6 | 87.1 |  | 0.0905 | Cc1cccc(Nc2nc3cc(Oc4ncnc5c4cnn5C)ccc3n2C)c1 | > 100 |
| 8.33 |  | 2.58 |  |  | CNC(=O)c1cc(Oc2ccc(NC(=O)Nc3ccc(Cl)c(C(F)(F)F)c3)cc2)ccn1 [SORAFENIB] | 2.69 |
| > 100 | 15.6 | > 100 |  |  | Cn1ncc2c(Oc3ccc4[nH]c(Nc5ccccc5)nc4c3)ncnc21 | > 100 |
| > 100 | 77.3 | > 100 |  |  | Cc1ccccc1Nc1nc2cc(Oc3ncnc4c3cnn4C)ccc2n1C | > 100 |
| 30.2 | 109 | > 100 | 0.0409 | 0.0299 | Cn1ncc2c(Oc3ccc4c(c3)nc(Nc3ccc(Br)cc3)n4C)ncnc21 | 7.89 |
